# Source: ChEMBL document CHEMBL6134795, “Mannich reaction mediated derivatization of chromones and their biological evaluations as putative multipotent ligands for the treatment of Alzheimer's disease” (RSC Med Chem, 2024)
# Columns and labels:
# [1] = target: T1, Cholinesterase (Homo sapiens, UniProt P06276); test: Inhibition of recombinant BuChE (unknown origin) using BTCI as substrate at 20 uM preincubated for 30 mins followed by substrate addition by TECAN multiplate reader analysis relative to control
# T1 sequence (P06276 whole entry): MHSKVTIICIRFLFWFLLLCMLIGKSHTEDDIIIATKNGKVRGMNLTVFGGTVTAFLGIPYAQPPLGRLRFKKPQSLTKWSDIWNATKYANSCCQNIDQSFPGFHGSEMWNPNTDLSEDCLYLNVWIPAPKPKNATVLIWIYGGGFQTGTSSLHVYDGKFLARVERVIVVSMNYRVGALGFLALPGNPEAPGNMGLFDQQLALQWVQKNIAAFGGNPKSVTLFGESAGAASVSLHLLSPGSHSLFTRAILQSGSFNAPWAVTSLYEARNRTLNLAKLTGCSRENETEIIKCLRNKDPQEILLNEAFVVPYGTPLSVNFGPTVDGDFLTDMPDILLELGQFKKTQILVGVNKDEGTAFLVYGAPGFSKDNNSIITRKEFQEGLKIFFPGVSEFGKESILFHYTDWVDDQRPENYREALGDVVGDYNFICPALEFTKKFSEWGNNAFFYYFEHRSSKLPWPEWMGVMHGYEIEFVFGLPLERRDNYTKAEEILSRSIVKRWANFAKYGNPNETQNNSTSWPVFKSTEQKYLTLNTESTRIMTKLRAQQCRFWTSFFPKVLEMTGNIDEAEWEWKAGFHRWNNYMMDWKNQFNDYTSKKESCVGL
# Summary of the method: (§1)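 Ellman method as for AChE, using butyrylcholinesterase with BTCI as substrate. Enzyme and compound preincubated 30 min at 37 °C in a CO2 incubator, then DTNB and BTCI added; absorbance read at 417 nm. Screening at 20 μM as % inhibition; IC50 for compounds exceeding 50% inhibition at 20 μM. Triplicate.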
# [2] = target: T2, Amine oxidase [flavin-containing] A (Homo sapiens, UniProt P21397); test: Inhibition of recombinant MAO-A (unknown origin) at 20 uM preincubated for 30 mins followed substrate addition by Amplex Red reagent based fluorescence analysis relative to control
# T2 sequence (P21397 whole entry): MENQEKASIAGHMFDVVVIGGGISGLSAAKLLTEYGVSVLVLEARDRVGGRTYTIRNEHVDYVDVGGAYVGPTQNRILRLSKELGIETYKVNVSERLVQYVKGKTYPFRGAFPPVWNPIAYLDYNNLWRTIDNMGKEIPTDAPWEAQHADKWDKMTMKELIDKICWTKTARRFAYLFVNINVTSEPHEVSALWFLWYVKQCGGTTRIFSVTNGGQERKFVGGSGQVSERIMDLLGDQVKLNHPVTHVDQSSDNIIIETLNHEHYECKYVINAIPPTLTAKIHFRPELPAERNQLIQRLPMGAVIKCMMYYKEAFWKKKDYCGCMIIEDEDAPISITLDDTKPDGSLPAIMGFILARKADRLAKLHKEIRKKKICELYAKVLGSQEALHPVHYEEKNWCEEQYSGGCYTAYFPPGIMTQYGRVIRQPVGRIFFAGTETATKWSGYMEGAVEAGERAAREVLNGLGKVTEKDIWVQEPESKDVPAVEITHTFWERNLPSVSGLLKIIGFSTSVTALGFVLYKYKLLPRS
# Summary of the method: (§2)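 Recombinant MAO enzyme preincubated with compound 30 min at 37 °C; substrate, HRP and Amplex Red working solution then added; H2O2 formation read at 37 °C by fluorescence, ex 545/em 590 nm. Screening at 20 μM as % inhibition versus control; IC50 only for compounds above 50% inhibition at 20 μM; triplicate (n = 3).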
# [3] = target: T3, Amine oxidase [flavin-containing] B (Homo sapiens, UniProt P27338); test: Inhibition of recombinant MAO-B (unknown origin) at 20 uM preincubated for 30 mins followed substrate addition by Amplex Red reagent based fluorescence analysis relative to control; summary of the method: as §2
# T3 sequence (P27338 whole entry): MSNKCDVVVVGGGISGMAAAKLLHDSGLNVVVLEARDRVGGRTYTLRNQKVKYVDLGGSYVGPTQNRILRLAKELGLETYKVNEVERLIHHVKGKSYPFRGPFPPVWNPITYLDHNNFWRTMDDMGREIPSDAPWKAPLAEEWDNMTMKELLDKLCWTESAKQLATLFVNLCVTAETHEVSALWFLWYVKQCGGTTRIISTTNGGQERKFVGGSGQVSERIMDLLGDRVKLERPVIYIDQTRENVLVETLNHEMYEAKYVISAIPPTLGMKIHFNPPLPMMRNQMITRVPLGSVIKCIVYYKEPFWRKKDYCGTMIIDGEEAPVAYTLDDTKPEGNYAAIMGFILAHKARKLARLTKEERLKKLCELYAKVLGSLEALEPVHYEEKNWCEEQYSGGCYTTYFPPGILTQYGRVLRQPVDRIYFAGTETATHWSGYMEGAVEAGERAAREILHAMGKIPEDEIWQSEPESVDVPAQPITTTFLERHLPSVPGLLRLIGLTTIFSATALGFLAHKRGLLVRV
# [4] = target: Amyloid-beta precursor protein (Homo sapiens) (UniProt P05067); test: Inhibition of self-induced amyloid beta (1 to 42 residues) (unknown origin) aggregation at 20 uM incubated at 48 hrs by fluorimetry-based thioflavin T assay
# Sequence of Amyloid-beta precursor protein (Homo sapiens) (P05067 whole entry, the tested form may be a part): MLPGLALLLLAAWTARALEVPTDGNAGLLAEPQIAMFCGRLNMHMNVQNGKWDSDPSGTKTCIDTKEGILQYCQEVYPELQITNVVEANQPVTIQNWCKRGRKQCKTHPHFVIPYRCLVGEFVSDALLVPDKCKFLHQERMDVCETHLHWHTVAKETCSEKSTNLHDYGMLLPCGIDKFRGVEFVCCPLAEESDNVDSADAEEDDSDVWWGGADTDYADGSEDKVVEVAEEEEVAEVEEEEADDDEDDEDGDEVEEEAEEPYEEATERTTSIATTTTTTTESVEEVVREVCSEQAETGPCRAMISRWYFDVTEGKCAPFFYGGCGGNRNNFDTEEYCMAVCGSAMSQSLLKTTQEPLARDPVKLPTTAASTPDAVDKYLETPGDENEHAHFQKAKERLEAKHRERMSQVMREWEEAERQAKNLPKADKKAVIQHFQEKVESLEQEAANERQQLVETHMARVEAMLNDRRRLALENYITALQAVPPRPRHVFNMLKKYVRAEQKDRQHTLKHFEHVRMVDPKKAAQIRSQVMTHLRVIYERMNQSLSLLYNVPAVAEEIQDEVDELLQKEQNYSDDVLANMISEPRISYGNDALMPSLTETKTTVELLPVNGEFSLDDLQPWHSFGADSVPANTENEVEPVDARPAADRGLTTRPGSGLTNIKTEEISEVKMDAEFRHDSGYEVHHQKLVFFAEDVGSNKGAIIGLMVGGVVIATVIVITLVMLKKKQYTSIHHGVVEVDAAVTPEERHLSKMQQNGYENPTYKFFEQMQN
# Summary of the method: (§3)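 Aβ1-42 pretreated with HFIP (1 mg mL−1) and dried, then incubated with compound (20 μM) at 37 °C for 24 h; an aliquot transferred and incubated further to 48 h. Glycine–NaOH buffer pH 8.0 with 5 μM ThT added; fluorescence read at 440–485 nm. % inhibition calculated against the Aβ-only control taken as 0%.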
# [5] = target: Amyloid-beta precursor protein (Homo sapiens) (UniProt P05067); test: Inhibition of self-induced amyloid beta (1 to 42 residues) (unknown origin) aggregation at 20 uM incubated at 24 hrs by fluorimetry-based thioflavin T assay; summary of the method: as §3
# [6] = target: T1, Cholinesterase; test: Inhibition of recombinant BuChE (unknown origin) using BTCI as substrate preincubated for 30 mins followed by substrate addition by TECAN multiplate reader analysis; summary of the method: as §1
# [7] = target: Acetylcholinesterase (Homo sapiens, UniProt P22303); test: Reversible inhibition of AChE (unknown origin) assessed as residual activity at 100 times IC50 incubated for 30 mins by dilution method relative to control
# Sequence of Acetylcholinesterase (P22303 whole entry): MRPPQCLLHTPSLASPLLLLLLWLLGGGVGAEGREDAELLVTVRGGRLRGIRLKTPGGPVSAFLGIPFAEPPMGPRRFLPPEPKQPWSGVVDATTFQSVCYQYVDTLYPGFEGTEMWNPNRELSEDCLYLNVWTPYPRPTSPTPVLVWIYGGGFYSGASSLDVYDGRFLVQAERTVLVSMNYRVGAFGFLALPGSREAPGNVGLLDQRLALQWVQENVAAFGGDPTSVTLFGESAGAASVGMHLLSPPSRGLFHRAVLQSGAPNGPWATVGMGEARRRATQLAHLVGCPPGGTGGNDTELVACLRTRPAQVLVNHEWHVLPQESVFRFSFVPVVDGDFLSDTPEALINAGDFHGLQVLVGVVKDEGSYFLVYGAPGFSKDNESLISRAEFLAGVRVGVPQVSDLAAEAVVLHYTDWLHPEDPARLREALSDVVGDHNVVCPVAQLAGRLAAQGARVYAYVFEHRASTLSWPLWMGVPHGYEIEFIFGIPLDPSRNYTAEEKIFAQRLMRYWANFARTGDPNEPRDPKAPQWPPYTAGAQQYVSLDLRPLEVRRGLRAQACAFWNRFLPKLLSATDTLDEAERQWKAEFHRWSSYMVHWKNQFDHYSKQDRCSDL
# Summary of the method: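 Samples then diluted 100-fold with substrate, giving final inhibitor levels of 0.1× and 1× IC50. Recovered activity measured relative to control; triplicate.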
# [8] = target: T3, Amine oxidase [flavin-containing] B; test: Reversible inhibition of MAO-B (unknown origin) assessed as residual activity at 100 times IC50 incubated for 30 mins by dilution method relative to control; settings: 0.5 h
# [9] = target: T3, Amine oxidase [flavin-containing] B; test: Reversible inhibition of MAO-B (unknown origin) assessed as residual activity at 10 times IC50 incubated for 30 mins by dilution method relative to control; settings: 0.5 h
# [10] = tested on: SH-SY5Y; test: Cytotoxicity against human SH-SY5Y cells assessed as cell viability at 5 uM by MTT assay relative to control; assay type: functional; settings: read-out: Activity
# Summary of the method: (§4)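 SH-SY5Y cells (DMEM/F-12 with 10% FBS, 1% horse serum, 1% penicillin) preincubated 24 h with compound at 1, 5 or 25 μM; MTT converted to formazan, solubilised in DMSO, absorbance read at 595 nm; viability expressed as percentage of untreated control.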
# [11] = tested on: SH-SY5Y; test: Cytotoxicity against human SH-SY5Y cells assessed as cell viability at 25 uM by MTT assay relative to control; assay type: functional; settings: read-out: Activity; summary of the method: as §4
# [12] = tested on: SH-SY5Y; test: Inhibition of ROS production in human SH-SY5Y cells assessed as intracellular ROS level at 1 uM incubated for 24 hrs by DCF-DA staining based fluorescence analysis relative to control; assay type: functional
# Summary of the method: (§5)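 Cultured SH-SY5Y cells exposed to compound (1, 5, 25 μM) for 24 h; intracellular ROS detected with DCF-DA, which is converted to fluorescent 2,7-DCF, read at ex 478/em 518 nm. Inhibition is expressed relative to control. Mean ± SD of triplicate or more independent experiments.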
# [13] = tested on: SH-SY5Y; test: Inhibition of ROS production in human SH-SY5Y cells assessed as intracellular ROS level at 5 uM incubated for 24 hrs by DCF-DA staining based fluorescence analysis relative to control; assay type: functional; summary of the method: as §5
# [14] = tested on: SH-SY5Y; test: Neuroprotective activity against 6-OHDA-induced cytotoxicity in human SH-SY5Y cells assessed as cell viability at 5 uM incubated for 24 hrs followed by exposure to 6-OHDA by MTT assay relative to control; assay type: functional; settings: read-out: Activity
# Summary of the method: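 SH-SY5Y cells treated with compound (1, 5, 25 μM) and challenged with 6-OHDA; cultured 24 h at 37 °C under humidified 5% CO2. Viability measured by MTT as formazan absorbance at 594 nm and expressed relative to control.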
structure (smiles),measurement,setting,value
C#CCCCOc1ccc(-c2cc(=O)c3ccccc3o2)cc1CN1CCCCC1,inhibition,[1],87.9%
same,inhibition at 20 µM,[2],0.23%
same,inhibition at 20 µM,[3],61.2%
same,inhibition,[4],32.2%
same,inhibition,[5],22.1%
same,IC50,[6],11 µM
same,Activity,[7],17.7%
same,Activity,[8],15%
same,Activity,[9],27.8%
same,viability at 5 µM,[10],97.4%
same,viability at 25 µM,[11],88.3%
same,inhibition at 1 µM,[12],65.7%
same,inhibition at 5 µM,[13],44.9%
same,viability at 5 µM,[14],42.9%
